Assay outcomes: PubChem, The Scripps Research Institute Molecular Screening Center
PAFAH1B3 FP inh: PAFAH1B3 (human) inhibition | Q15102 | recombinant PAFAH1B3, FP-rhodamine probe, fluorescence polarization | inhibition, % at 3.39 µM | hit rate 0.28% among 340,000;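 active = inhibition above the screen-wide average of all tested compounds plus 3 SD, cut at about 25% in these data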
PAFAH1B2 inh: inhibitors of human PAFAH1B2. inhibition, % at 3.39 µM. recombinant PAFAH1B2, FP-rhodamine activity probe, fluorescence polarization. hit rate 1.2% among 340,000. AID 492953. P68402;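 active = inhibition above the mean of all tested compounds plus 3 SD, cut at about 24% in these data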
Target sequence (P68402 whole entry, looked up): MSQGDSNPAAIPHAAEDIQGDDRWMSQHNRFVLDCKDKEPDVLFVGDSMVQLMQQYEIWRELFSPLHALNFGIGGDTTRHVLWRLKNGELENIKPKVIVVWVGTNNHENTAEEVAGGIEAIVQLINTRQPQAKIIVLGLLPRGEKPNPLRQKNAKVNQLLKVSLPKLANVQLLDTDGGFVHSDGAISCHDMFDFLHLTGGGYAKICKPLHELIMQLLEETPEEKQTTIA
ABHD4 inh: ABHD4 (mouse) inhibition, primary FP screen | Q8VD66 | purified mABHD4, FP-Rh probe fluorescence polarization | inhibition, % at 8.92 µM | hit rate 0.54% among 370,000;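 active = inhibition exceeding the mean over every tested compound plus 3 SD, cut at about 30% in these data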
Target sequence (Q8VD66 whole entry, looked up): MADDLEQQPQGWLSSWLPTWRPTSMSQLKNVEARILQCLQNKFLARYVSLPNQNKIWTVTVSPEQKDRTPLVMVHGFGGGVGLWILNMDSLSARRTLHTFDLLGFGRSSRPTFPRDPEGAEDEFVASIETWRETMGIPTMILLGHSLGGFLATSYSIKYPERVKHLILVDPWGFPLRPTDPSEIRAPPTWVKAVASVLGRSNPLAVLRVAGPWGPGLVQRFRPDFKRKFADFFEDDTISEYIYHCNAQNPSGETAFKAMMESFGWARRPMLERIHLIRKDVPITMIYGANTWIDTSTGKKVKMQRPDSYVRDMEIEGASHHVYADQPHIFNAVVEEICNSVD
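Material: mouse ABHD4 enzyme, wild type; Benchmarks: S159A mutant high control, sample median low control; Buffer or medium: HEPES pH 7.0, NaCl, Pluronic buffer; Signal: fluorescence polarization; Read-out: percent inhibition of probe binding, normalized to plate controls; Timing: pre-incubation 45 min, probe exposure 60 min, at 25 °C; Dosing: 8.92 µM, single dose.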
HTRA1 inhibitor: blocks human HTRA1 serine peptidase | inhibition, % at 5.96 µM | hit rate 0.5% among 340,000 | recombinant HTRA1, FP-rhodamine activity-based probe, fluorescence polarization | Q92743; in the data active = inhibition above about 36%
pPAFAH inh: inhibitors of human plasma PAF acetylhydrolase (pPAFAH) | Q13093 | recombinant pPAFAH, FP-rhodamine probe fluorescence polarization | inhibition, % at 3.39 µM | hit rate 1.5% among 330,000 | AID 463082;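 active = inhibition above the mean inhibition across the screen plus 3 SD, cut at about 25% in these data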;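 note: inhibitors block binding of the rhodamine activity-based probe so polarization drops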
PAFAH2 FP inh: PAFAH2 (human) inhibition | Q99487 | recombinant PAFAH2, FP-rhodamine activity probe, fluorescence polarization | inhibition, % at 3.39 µM | hit rate 0.99% among 340,000 | AID 492956;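 active = inhibition above the mean over all tested compounds plus 3 SD, cut at about 30% in these data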;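 note: inhibitors block probe labeling of enzyme so polarization drops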
HTRA1 conf: HTRA1 (human) inhibition, confirmation; recombinant HTRA1, FP-rhodamine activity-based probe, fluorescence polarization; inhibition, % at 5.96 µM; shares compounds with HTRA1 inhibitor; AID 540248; hit rate 66% among 1,600;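 active = mean inhibition over three repeats above a set limit taken from the earlier primary screen, cut at about 37% in these data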;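 note: inhibitors block probe binding so polarization drops and inhibition rises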
Numbers stand for hits; - = inactive; . = no result given. A selection: hits, their analogues and other compounds. The true share with any hit is near 2.8%.

SMILES	PAFAH1B3 FP inh	PAFAH1B2 inh	ABHD4 inh	HTRA1 inhibitor	pPAFAH inh	PAFAH2 FP inh	HTRA1 conf
CCN(CC)C(=O)c1ccc(C(CCOC(=O)Oc2ccccc2)c2ccc(OC)cc2)cc1 (stereo unspecified)	.	.	-	.	.	.	.
CCCCCCCCN1C(=O)[C@@H](CC(=O)NCCc2ccccc2OC)C[C@@]2(C(=O)OC)C1=C[C@H](C(C)C)O[C@@H]2C1CC1	.	.	-	.	.	.	.
Cc1cccc(NC2=Nc3ccccc3N3C2=Nc2c(c(C)nn2-c2ccccc2)C3c2ccc(O)c(O)c2)c1 (stereo unspecified)	-	-	-	55	-	-	56
C#CCNC(=O)c1cnn(-c2ccccc2)c1N	.	.	-	.	.	.	.
CCC(=O)OCC(=O)Nc1cc([N+](=O)[O-])ccc1OC	-	-	-	-	-	-	.
COC(=O)C12C=C3CC(C4CC4)=C3C(=O)N1Cc1[nH]c3ccccc3c1C2 (stereo unspecified)	.	.	-	.	.	.	.
Cc1cc2c(s1)c1cnn(Cc3ccc(F)cc3F)c(=O)c1n2C	.	.	-	.	.	.	.
CSc1nnc(CCCCCNC(=O)OC(C)(C)C)o1	-	-	-	-	-	-	.
Cc1ccc(C(c2ccc(C)o2)c2cccc([N+](=O)[O-])c2O)o1	-	-	-	-	-	-	.
Cc1ccc(Nc2cc(C)nn2-c2nc(C)cc(C)n2)cc1	-	-	-	-	-	-	.
O=S1(=O)c2ccc(N3CCN(Cc4ccccc4F)CC3)cc2Oc2ccccc2CN1Cc1cn(Cc2cccc(F)c2)nn1	.	.	-	.	.	.	.
C(=N\Nc1nc2ccccc2[nH]1)/c1cccc2nccnc12	.	.	-	.	-	.	.
COC(=O)c1cc(-c2ccc(C)c3ccccc23)c(=O)n2c1CCC2	.	.	-	.	.	.	.
CCOc1ccc(-n2c(SCC(=O)Nc3ccc4c(c3)c3ccccc3n4CC)nnc2-c2cccnc2)cc1	.	.	-	.	.	.	.
O=S1(=O)c2ccc(Br)cc2OC[C@H](Cc2ccccc2)N1Cc1cn(Cc2ccc(Br)cc2)nn1	.	.	-	.	.	.	.
COc1cccc(-c2nnc(SCc3cc(C)ccc3C)n2Cc2ccco2)c1	.	.	-	.	.	.	.
CN1CCN(C(c2ccc(Cl)cc2)c2cc(Cl)c3cccnc3c2O)CC1 (stereo unspecified)	-	-	-	43	-	-	87
Cc1ccnc(NC(c2ccccc2)c2ccc3cccnc3c2O)c1 (stereo unspecified)	-	-	-	-	.	-	.
COc1ccc(Sc2nc(-c3ccccn3)ncc2OC)cc1	-	-	-	62	-	-	54
CCc1cc(C(=O)Nc2nc(-c3ccccn3)cs2)sc1C	-	-	-	37	-	-	-
COc1cccc(/C=C/C(=O)OCC(=O)c2ccc(C)c(C)c2)c1OC	-	-	-	-	-	-	.
CCOc1ccc2c(c1)-c1c(ssc1=S)C(C)(C)N2	-	-	.	46	-	-	61
C#CCn1cc(/C=N/Nc2nc3ccccc3[nH]2)c2ccccc21	-	-	-	43	29	-	45
Cc1cccc(NC(=S)N/N=C/c2ccc([N+](=O)[O-])s2)c1	-	-	-	60	-	-	67
CCC(=O)Nc1ccc2c(c1)C(=O)N(C)[C@@H]1CC[C@@H](CC(=O)NCCN3CCCCC3)O[C@H]1CO2	.	.	-	.	.	.	.
SMILES	PAFAH1B3 FP inh	PAFAH1B2 inh	ABHD4 inh	HTRA1 inhibitor	pPAFAH inh	PAFAH2 FP inh	HTRA1 conf
O=C(N/N=C/c1cc(Br)c(O)c(Br)c1)c1cc2c(ccc3ccccc32)o1	43	49	-	46	.	-	49
CCOc1ccc(CCNC(=O)CS(=O)Cc2nc(-c3ccc(C)cc3)oc2C)cc1OCC (stereo unspecified)	-	-	-	-	-	-	.
Cc1ccc(NS(=O)(=O)c2cc3c(cc2Cl)NC(=O)CO3)cc1C	.	.	-	.	.	.	.
CN1/C(=C/C=C/c2n(C)c3cc([N+](=O)[O-])c([N+](=O)[O-])cc3[n+]2C)C(C)(C)c2ccccc21	.	.	-	42	.	.	41
COc1cc(C)c2sc3ccccc3c(=O)c2c1NCCN(C)C	.	.	-	36	.	.	44
O=[N+]([O-])c1ccc(Sc2cccc[n+]2[O-])c2nonc12	83	56	-	81	.	90	101
O=C(NC(c1ccc(Cl)cc1)c1cc(Cl)c2cccnc2c1O)c1cccnc1 (stereo unspecified)	-	-	-	60	-	-	52
COCCCN1C(=O)[C@H](CC(=O)N2CCN(C(=O)c3ccco3)CC2)[C@]2(C(=O)OC)CCCCC=C12	.	.	-	.	.	.	.
C=C1N(C)c2cc([N+](=O)[O-])c(N)cc2C1(C)C	-	-	-	54	-	-	-
CCOC(=O)[C@@]12CN(C(=O)OC(C)(C)C)CC=C1N(Cc1ccc(OC)cc1)C(=O)[C@H]2CC(=O)NCC1CCCCC1	.	.	-	.	.	.	.
CCN(CC)C(=O)CC[C@H]1CC[C@]2(CCCN(Cc3cccc4ccccc34)C2)O1	.	.	-	.	.	.	.
COc1ccc(OC)c(/C=N/NC(=O)C(=O)N2CCCCCC2)c1	-	-	-	42	-	-	-
Cc1ccc(C2=NC(=O)/C(=C/c3cc(O)c(O)c(Br)c3)S2)cc1	48	37	-	67	.	78	71
Cc1ccc(NC2=Nc3ccccc3N3C2=Nc2c(c(C)nn2-c2ccccc2)C3c2ccc(O)c(O)c2)cc1 (stereo unspecified)	-	-	-	37	.	-	55
COc1ccc(C(=O)CSc2nnc(-c3ccco3)c(-c3ccco3)n2)cc1	-	-	-	37	.	-	-
O=S1(=O)c2ccc(N3CCN(Cc4ccccc4F)CC3)cc2Oc2ccccc2CN1Cc1cn(Cc2ccc(F)cc2)nn1	.	.	-	.	.	.	.
CCN1CCN(c2ccc(S(=O)(=O)N3CCCCC3)cc2NC(=O)/C=C/c2ccc(OC)c(OC)c2)CC1	-	-	-	-	-	-	.
O=C(CCCN1C(=O)/C(=C/c2cccs2)SC1=S)NNC(=O)c1ccccc1O	-	-	-	57.3	-	-	72.2
Oc1c(C(c2ccccn2)N2CCCCC2)cc(Cl)c2cccnc12 (stereo unspecified)	-	-	-	53	-	-	55
O=C(/C(=N/N=C/c1ccc(O)c(O)c1)c1ccccc1)c1ccccc1	-	-	-	41	30	-	78
[O-][n+]1onc2c1CCc1c-2nc(-c2ccccc2)n1OCc1ccccc1	-	-	-	-	-	-	.
CN(C)c1ccc(C=Cc2ccnc3c(O)cccc23)cc1	.	.	-	63	.	.	54
Oc1ccc(N=Nc2ccc3c(c2)OCCO3)c2cccnc12	-	-	-	50	33	-	69
NNc1ccc([N+](=O)[O-])c2[nH][nH]c(=O)c12	.	.	54	52	.	.	49
NC(=S)NN=Cc1nccc2c(C(F)(F)C(F)(F)C(F)(F)F)cccc12	.	.	-	68	.	.	64
O=C(COc1ccc(C(=O)c2ccccc2)cc1)NCc1ccc(F)cc1	-	-	-	-	-	-	.
